# Bioassay records: PubChem, several laboratories
# In the library only some 4.8% were active in any assay of this set; here they are far more common.
# Beta apoptosis – blocks beta cell apoptosis; hit rate 0.8% among 300,000; protection from apoptosis, % (test concentration not listed); AID 435005; INS-1E cytokine-induced death, ATP luminescence, 48 h; percent of positive-control rescue, neutral wells zero;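 active means Every replicate reaches about 75%, or at least half do and their mean reaches it too, limit read from the data; inconclusive means At least half of replicates reach the limit but their mean does not; inactive means Under half of replicates reach the limit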;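 further: higher means more ATP so stronger rescue from cytokine killing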
# CSC inhib – cancer stem cell inhibition. hit rate 1.1% among 300,000. cancer stem cell-like cells viability, luminescence. inhibition, % at 7.5 µM. AID 2717; in the data active means inhibition above about 75%; inconclusive means no clear call, values can overlap the other calls; tested in HMLE shEcad cells
# UPR CHOP act – activators of apoptotic arm of unfolded protein response (CHOP). CHO-CHOP luciferase reporter, UPR activation, luminescence; percent of tunicamycin response over DMSO baseline. activation, % at 10 µM. hit rate 0.34% among 330,000. AID 449763;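 active means at 10 µM dose, activation of 40% or more, normalized to positive control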
#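 Material: CHO-CHOP cells, stable luciferase reporter of PERK-eIF2a-CHOP signalling; quantity: 500 reporter cells seeded per well; buffer or medium: F12 medium containing 10% fetal bovine serum; compound: one dose, 10 µM in 0.5% DMSO; incubation: 6 h compound treatment, 37 °C; measured by: Steady-Glo luciferase luminescence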
# UPR XBP1 act – adaptive UPR (XBP1) activation. CHO-XBP1 luciferase reporter, IRE1-XBP1 UPR activation, luminescence; percent of tunicamycin response, DMSO as zero. hit rate 0.33% among 330,000. activation, % at 20 µM;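 active means versus positive control, 20 µM dose yields 30% or more activation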
#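 Assay system: IRE1-XBP1 luciferase reporter CHO line. Input: 1000 cells/well. Buffer or medium: F12 with 10% serum. Doses: 20 µM, 1% DMSO. Times: overnight seeding at 37 °C, 6 h compound treatment at 37 °C. Technique: Steady-Glo luciferase glow luminescence, 10 min after reagent addition.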
# SKKanGAS inh – blocks kanamycin growth of S. pyogenes SKKanGAS strain; BacTiter-Glo, 6 h; inhibition, % at 7.5 µM; hit rate 1.3% among 300,000; AID 1662;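 active means mean replicate score, as percent of positive control median, at least 50; inconclusive means mean below 50 but one replicate at or above 50; inactive means mean and every replicate below 50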;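 further: strain carries kanamycin resistance gene driven by streptokinase promoter and grows in 40 µg/ml kanamycin; loss of luminescence reflects streptokinase promoter inhibition or plain growth inhibition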
# Mdm2-MdmX inh – inhibitors of human Mdm2/MdmX interaction; hit rate 3% among 330,000; O15151+Q00987; SaOS-2 split-luciferase Mdm2/MdmX complementation, luminescence; inhibition, % at 8 µM;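 active means inhibition of at least 50% at 8 µM in the primary screen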
# Target sequence (O15151 whole entry, looked up): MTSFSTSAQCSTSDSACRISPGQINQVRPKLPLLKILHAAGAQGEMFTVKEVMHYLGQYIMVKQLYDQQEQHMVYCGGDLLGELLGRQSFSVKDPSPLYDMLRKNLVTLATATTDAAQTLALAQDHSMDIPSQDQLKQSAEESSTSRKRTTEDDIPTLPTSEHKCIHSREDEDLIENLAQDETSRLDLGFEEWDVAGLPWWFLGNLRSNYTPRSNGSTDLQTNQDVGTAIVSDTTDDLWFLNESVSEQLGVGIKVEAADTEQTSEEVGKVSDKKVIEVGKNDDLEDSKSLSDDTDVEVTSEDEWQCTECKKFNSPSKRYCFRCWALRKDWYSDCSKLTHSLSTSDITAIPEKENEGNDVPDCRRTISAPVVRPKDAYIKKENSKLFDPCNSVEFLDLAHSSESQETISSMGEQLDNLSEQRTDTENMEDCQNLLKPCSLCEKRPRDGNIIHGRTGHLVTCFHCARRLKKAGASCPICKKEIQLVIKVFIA
# Target sequence (Q00987 whole entry, looked up): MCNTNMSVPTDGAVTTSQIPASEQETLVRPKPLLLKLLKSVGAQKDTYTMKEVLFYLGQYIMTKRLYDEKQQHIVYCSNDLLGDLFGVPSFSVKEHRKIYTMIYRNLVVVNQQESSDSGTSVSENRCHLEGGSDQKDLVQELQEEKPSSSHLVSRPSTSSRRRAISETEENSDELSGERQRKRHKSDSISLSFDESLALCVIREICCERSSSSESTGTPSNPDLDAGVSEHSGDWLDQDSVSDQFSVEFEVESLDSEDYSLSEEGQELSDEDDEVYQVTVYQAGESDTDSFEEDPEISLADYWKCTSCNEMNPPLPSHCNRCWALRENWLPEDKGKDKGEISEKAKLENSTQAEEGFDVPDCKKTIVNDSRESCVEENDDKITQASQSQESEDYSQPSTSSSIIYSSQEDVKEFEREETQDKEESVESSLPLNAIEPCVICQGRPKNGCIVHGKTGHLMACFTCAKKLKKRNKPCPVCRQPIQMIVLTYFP
# Mdm2-MdmX conf – human Mdm2/MdmX binding inhibition, confirmed; shares compounds with Mdm2-MdmX inh; luminescent assay; inhibition, % at 8 µM; hit rate 55% among 10,000; in the data active means inhibition above about 40%
# Full FLuc ctr – inhibits full-length luciferase, flagging false Mdm2/MdmX hits. shares compounds with Mdm2-MdmX inh. SaOS-2 full-length luciferase counterscreen, luminescence. inhibition, % at 8 µM. hit rate 77% among 6,200. AID 504607;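 active means mean inhibition at 8 µM reaching about 37%, which flags the compound as non-specific, limit read from the data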;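 further: p53-null SaOS-2 cells with luciferase driven by a doxycycline-inducible promoter; compound on cells about two nights before reading with doxycycline added after day one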
# Numbers stand for hits; – = inactive; ? = inconclusive; · = no result shown.
SMILES,Beta apoptosis,CSC inhib,UPR CHOP act,UPR XBP1 act,SKKanGAS inh,Mdm2-MdmX inh,Mdm2-MdmX conf,Full FLuc ctr
COc1ccc(C2c3ccc(O)cc3Oc3ncn4nc(-c5ccco5)nc4c32)cc1OC (stereo not drawn),–,–,–,–,–,–,·,·
CC(C)OCCCN(C)C1CCN(S(=O)(=O)c2csc(C(N)=O)c2)CC1,–,–,–,–,–,–,·,·
COc1ccc(C(=O)N=S2CCN(C(=O)c3ccc(Cl)cc3)CC2)cc1,–,–,–,–,–,–,·,·
Cc1ccc(C)c(NC(=S)N=Nc2c(O)n(C)c3ccc(S(=O)(=O)N4CCOCC4)cc23)c1,–,–,–,–,–,66.5,45.3,59.3
O=C(O)c1cc(-c2cccnc2)nc2ccc(Br)cc12,–,–,–,–,–,–,·,·
CCc1nc(SCC(=O)Nc2nnc(CC)s2)c2c(=O)n(C)c(=O)n(C)c2n1,–,–,–,–,–,–,·,·
C[C@H]1CN([C@@H](C)CO)C(=O)Cc2cc(NC(=O)CCC(F)(F)F)ccc2O[C@H]1CN(C)S(=O)(=O)c1ccc(F)cc1,–,–,–,–,·,–,·,·
Cc1ccc(S(=O)(=O)Nc2cccc(C(=O)NCC(c3ccco3)N3CCCC3)c2)cc1F (stereo not drawn),–,–,–,–,–,–,·,·
COc1ccccc1C(=O)NCCC(=O)NCCC12CC3CC(CC(C3)C1)C2,–,–,–,–,–,–,·,·
CCCCn1c(N)c(-c2nc3ccccc3s2)c2c([N+](=O)[O-])nn(CC)c(=O)c21,–,–,–,–,–,–,·,·
COc1ccc(-c2cc(C(F)(F)F)c(C#N)c(SCC(=O)Nc3nc(C)co3)n2)cc1,–,·,–,–,–,62,–,·
CC(C)Cn1c(N)c(C(=O)COC(=O)c2cccn2C)c(=O)n(C)c1=O,–,–,–,–,·,–,·,·
C#CCn1c(S(=O)(=O)Cc2ccc(F)cc2)nc(-c2ccccc2)c1-c1ccccc1,–,–,–,–,–,97,91,52
COc1ccc(CN(C)C(C)C(=O)N(C)CC(=O)Nc2ccc(C)cc2)cc1F (stereo not drawn),–,–,–,–,·,–,·,·
CCC(=O)NC(c1ccccc1OC)c1ccc2cccnc2c1O (stereo not drawn),109,93,–,–,–,70,60,–
Cc1ccsc1CN(C)CC(=O)NCC(=O)Nc1ccc(F)c(F)c1F,–,–,–,–,·,–,·,·
COc1ccc2c(c1)C(=O)C(=O)N2,·,–,–,–,–,–,·,·
C[C@H](NC(=O)c1nc[nH]c1C(=O)N[C@@H](Cc1ccccc1)C(=O)OC(C)(C)C)c1ccccc1,–,–,–,–,54.5,50.1,–,·
COc1ccc(C2c3ccc4ccccc4c3Oc3ncn(CCN4CCOCC4)c(=N)c32)cc1OC (stereo not drawn),·,·,–,–,–,69.3,46.6,66.7
Cn1c(Sc2ccc(Br)cc2)c(C=O)c2ccccc21,–,–,–,–,–,84,72,53
O=C(CCc1ccccc1)NNC(=S)NCCc1ccccc1,–,–,–,–,–,–,·,·
COc1ccc(C(CNC(=O)Cc2ccc(-c3ccccc3)cc2)N(C)C)cc1 (stereo not drawn),–,–,–,–,–,–,·,·
N#Cc1cc2c(nc1SCC(=O)N1CCOCC1)CCCCC2,·,·,–,–,–,81.1,85.5,115.4
COc1ccc(C2Oc3ccccc3C3=C2C(c2cccs2)n2ncnc2N3)cc1 (stereo not drawn),–,–,–,–,78,72,70,–
COC(=O)C1=C(C)N(Cc2ccccc2)C(=NCc2cc(OC)c(OC)c(OC)c2)N[C@H]1c1cccc(F)c1,–,–,–,–,–,62.4,–,·
SMILES,Beta apoptosis,CSC inhib,UPR CHOP act,UPR XBP1 act,SKKanGAS inh,Mdm2-MdmX inh,Mdm2-MdmX conf,Full FLuc ctr
Cc1cc(C)c2nc(N3CCC(C(=O)NCCCN4CCCCC4)CC3)sc2c1,–,–,–,–,–,84,43,46
CC(C)C[C@H](NC(=O)c1nc[nH]c1C(=O)NCCCCCNC(=O)OC(C)(C)C)C(=O)OC(C)(C)C,–,–,–,–,–,–,·,·
COc1ccc(NS(=O)(=O)c2ccc(-c3cnc(C4CC4)o3)cc2)cc1OC,93,–,–,–,–,57,56,47
CCOC(=O)c1ccc[n+](CC(=O)c2ccc(NC(=O)c3ccccc3)cc2)c1,–,–,–,–,–,–,·,·
CN1CCN(C2=Cc3ccc(Cl)cc3Sc3ccc(F)cc32)CC1,–,121,–,–,60,60,–,·
O=C(CCl)N(c1ccccc1)C1CCS(=O)(=O)C1 (stereo not drawn),–,–,–,–,–,99.4,92.7,55.1
O=C(NCCCn1ccnc1)/C(=C\c1ccc(Br)cc1)NC(=O)c1ccccc1,–,–,–,–,–,–,·,·
Cc1[nH]c(N=Nc2ccccc2)nc1N=Nc1ccccc1,100,105,–,–,?,77,84,–
Cc1nnc(N2CCC(C(=O)N3CCCCCC3)CC2)c2nn(-c3ccc(Cl)cc3)c(C)c12,–,–,–,–,–,59.7,–,83.0
CC(C)(C)OC(=O)N1CCC(NC(=O)c2[nH]cnc2C(=O)Nc2ccc(Cl)cc2)CC1,–,89.4,–,–,·,51.8,52.9,53.2
CC(=O)Nc1cccc(NC(=O)CSc2nc(C)c(C)c(C)c2C#N)c1,–,–,–,–,–,–,·,·
O=C(O)c1cn(-c2ccc(F)cc2)c(=O)c2ccccc12,–,–,–,–,–,–,·,·
CCOc1cccc2sc(N(CCN(C)C)C(=O)CCS(=O)(=O)c3ccccc3)nc12,–,–,–,–,–,–,·,·
CC(=O)c1ccc2c(c1)C1C=CCC1C(c1cc3c(cc1Br)OCO3)N2 (stereo not drawn),–,–,–,–,–,67,47,57
COc1cc(C(=O)Nc2ccccn2)cc(OC)c1OC,–,–,–,–,–,–,·,·
O=[N+]([O-])c1cccc(-c2c(-c3ccccc3)ncc3ccc(F)cc23)c1,–,–,–,–,·,–,·,·
O=C(Nc1cccc(NC(=O)c2cccs2)c1)c1ccc([N+](=O)[O-])o1,–,?,–,–,58.8,60.6,56.5,44.1
COc1ccccc1C(=O)NCCC(=O)Nc1ccncc1,–,–,–,–,–,–,·,·
Cc1sc2nc(C3CC3)nc(SCC(=O)N3CCCc4ccccc43)c2c1C,–,–,–,–,–,71,–,·
CCOc1ccc(NC(=O)c2ccncc2)cc1,·,–,–,–,–,–,·,·
Oc1c(N=NC(=S)Nc2ccccc2F)c2ccccc2n1Cc1ccccc1F,–,·,–,–,79.0,64.0,48.1,46.3
CCN(CCCNC(=O)CCCOc1cc(=O)n(C)c2ccccc12)Cc1ccccc1,–,–,–,–,–,52,–,·
Nc1nonc1-n1nnc(C(=O)N/N=C/c2cc(Cl)ccc2O)c1CN1CCCCCC1,90.8,?,–,–,49.8,68.2,55.8,–
